From ChEMBL document CHEMBL1134482, “Ether phospholipid-AZT conjugates possessing anti-HIV and antitumor cell activity. Synthesis, conformational analysis, and study of their thermal effects on membrane bilayers” (J Med Chem, 2001)

What was measured:
[1] = tested on: FM3A; assay: Inhibitory effect of compound on the proliferation of murine mammary carcinoma cells FM3A/0; type: functional, cell-based; details: Mus musculus
Summary of the method: (§1)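 Murine L1210/0, L1210/TK- leukemia cells or FM3A/0 mammary carcinoma cells were incubated with the compound for 2 days at 37 °C. IC50 was the concentration reducing the total number of viable cells by 50%.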

[2] = tested on: CCRF-CEM; assay: Concentration required to protect CEM/0 cells against the cytopathicity of HIV-1 by 50%.; type: functional, cell-based; details: Homo sapiens
Summary of the method: (§2)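 CEM cells (wild-type, or TK-deficient for the HIV-2 CEM/TK- line) were infected with HIV-1 or HIV-2. EC50 was taken as the concentration protecting the cells from virus-induced cytopathicity by 50%. Values are averages of at least two separate experiments.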

[3] = tested on: L1210; assay: Inhibitory effect of compound on the proliferation of murine leukemia cells L1210/0.; type: functional, cell-based; details: Mus musculus; summary of the method: as §1
[4] = tested on: CEM-TK(-); assay: Concentration required to protect CEM/TK cells against the cytopathicity of HIV-2 by 50%; type: functional, cell-based; details: Homo sapiens; summary of the method: as §2
[5] = tested on: CCRF-CEM; assay: Concentration required to protect CEM/0 cells against the cytopathicity of HIV-2 by 50%.; type: functional, cell-based; details: Homo sapiens; summary of the method: as §2
[6] = tested on: L1210/TK-; assay: Inhibitory effect of compound on the proliferation of murine leukemia cells L1210/TK-; type: functional, cell-based; details: Mus musculus; summary of the method: as §1
[7] = tested on: MOLT-4; assay: Inhibitory effect of compound on the proliferation of human T-lymphocyte cells Molt4/C8; type: functional, cell-based
Summary of the method: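 Human Molt4/C8 T-lymphoblast cells were incubated with the compound for 3 days at 37 °C. IC50 was the concentration cutting the total viable cell number by 50%.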

[8] = tested on: CCRF-CEM; assay: Concentration required to reduce CEM/0 cell viability by 50%; type: functional; details: Homo sapiens
Summary of the method: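 Uninfected CEM/0 T-lymphocytes were exposed to the compound. CC50 was the concentration reducing CEM cell viability by 50%. Values are averages of at least two separate experiments.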

Row | Structure (SMILES) | IC50 [1] [µM] | EC50 [2] [µM] | IC50 [3] [µM] | EC50 [4] [µM] | EC50 [5] [µM] | IC50 [6] [µM] | IC50 [7] [µM] | CC50 [8] [µM]
1 | CCCCCCCCCCCCCCCCOCC(COP(=O)(O)OCC1OC(n2cc(C)c(=O)[nH]c2=O)CC1N=[N+]=[N-])OC (stereo not drawn) | 68.4 | 0.065 | 0.98 | > 10 | 0.08 | 33.6 | 21.4 | 34.3
2 | CCCCCCCCCCCCCCCCOP(=O)(O)OCC1OC(n2cc(C)c(=O)[nH]c2=O)CC1N=[N+]=[N-] (stereo not drawn) | 133 | 0.58 | 12.5 | > 50 | 1 | 165 | 144 | 161
3 | Cc1cn([C@H]2C[C@H](N=[N+]=[N-])[C@@H](CO)O2)c(=O)[nH]c1=O [ZIDOVUDINE] | 203 | 0.0064 | 6.18 | > 100 | – | > 500 | 62.8 | > 500
